Measured values: ChEMBL document CHEMBL3872205, “Design, synthesis and evaluation of novel potent angiotensin II receptor 1 antagonists” (Eur J Med Chem, 2016)

How the values were obtained:
[1] = Half life in Wistar rat lung at 10 mg/kg, po by HPLC analysis; format: ADME, organism-based
Procedure, shortened: (§1)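 Tissue distribution in male Wistar rats given oral 10, 15 or 30 mg/kg; heart, liver, spleen, lung, kidney and brain collected predose and 0.5–72 h post-dose (n = 6 per time). Tissue rinsed in saline, homogenised 0.25 g/1 mL saline, methanol extraction, dried under nitrogen, reconstituted in methanol. Analysis by reverse-phase C18 HPLC, acetonitrile/water 60:40, 1.0 mL/min, ambient temperature.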

[2] = MRT (0 to infinity) in Wistar rat liver at 10 mg/kg, po by HPLC analysis; format: ADME, organism-based
Procedure, shortened: (§2)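 Male Wistar rats (180 ± 20 g) received a single oral dose of 10, 15 or 30 mg/kg. Tissues were collected at 0, 0.5, 1, 2, 4, 6, 8, 12, 24, 48 and 72 h (n = 6 per point). Samples of 0.25 g were rinsed, then homogenized in saline (0.25 g/1 mL) and centrifuged at 10,000 × g. Supernatant was methanol-extracted, dried under nitrogen at 50 °C and reconstituted in methanol. Analysis was by C18 HPLC (acetonitrile 60% / water 40%, 1.0 mL/min).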

[3] = MRT (0 to 72 hrs) in Wistar rat liver at 15 mg/kg, po by HPLC analysis; format: ADME, organism-based; procedure, shortened: as §2
[4] = Cmax in Wistar rat lung at 15 mg/kg, po by HPLC analysis; format: ADME, organism-based; set-up: dose 15 mg/kg, route oral; procedure, shortened: as §1
[5] = Displacement of 125I-Ang2 from AT1 receptor in SPF Sprague-Dawley rat vascular smooth muscle cell membranes after 150 mins by gamma counting method
Procedure, shortened: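 Primary aortic VSMCs from SPF Sprague-Dawley rats, obtained by explant culture in DMEM/10% FBS and identified by SM α-actin staining; passages 3–6. Whole cells (10^6/well) incubated with 125I-Ang II (diluted to 0.2 nM) and compound at final 10^-12–10^-6 M, 4 °C for 150 min. Washed, lysed in 0.1 M NaOH, γ-counted. IC50 from nonlinear fit of competition curves.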

[6] = AUC (0 to infinity) in Wistar rat liver at 30 mg/kg, po by HPLC analysis; format: ADME, organism-based; set-up: dose 30 mg/kg, time infinity, route oral
Procedure, shortened: (§3)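 Wistar rats (180 ± 20 g) were dosed orally at 10, 15 or 30 mg/kg. Heart, liver, spleen, lung, kidney and brain were collected at 0–72 h (n = 6 per point). Tissue was rinsed, blotted and homogenized in saline (0.25 g/1 mL), then spun at 10,000 × g. Supernatant was methanol-extracted, dried under nitrogen at 50 °C, reconstituted in methanol and run on C18 HPLC (acetonitrile 60%/water 40%, 1.0 mL/min).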

[7] = AUC (0 to infinity) in Wistar rat Heart at 30 mg/kg, po by HPLC analysis; format: ADME, organism-based; set-up: dose 30 mg/kg, route oral, time infinity; procedure, shortened: as §3
[8] = AUC (0 to infinity) in Wistar rat Heart at 10 mg/kg, po by HPLC analysis; format: ADME, organism-based; set-up: dose 10 mg/kg, time infinity, route oral; procedure, shortened: as §3
[9] = Half life in Wistar rat kidney at 10 mg/kg, po by HPLC analysis; format: ADME, organism-based; procedure, shortened: as §1
[10] = MRT (0 to infinity) in Wistar rat lung at 15 mg/kg, po by HPLC analysis; format: ADME, organism-based; procedure, shortened: as §2
[11] = Cmax in Wistar rat heart at 15 mg/kg, po by HPLC analysis; format: ADME, organism-based; set-up: dose 15 mg/kg, route oral; procedure, shortened: as §1
[12] = Half life in Wistar rat kidney at 15 mg/kg, po by HPLC analysis; format: ADME, organism-based; procedure, shortened: as §1
[13] = Half life in Wistar rat spleen at 15 mg/kg, po by HPLC analysis; format: ADME, organism-based; procedure, shortened: as §1

## CCCCC1=NC2(CCCC2)C(=O)N1Cc1ccc2c(ccn2-c2ccccc2-c2nnn[nH]2)c1
[1]
  half-life: 3.04 h
[2]
  MRT inf: 3.58 h
[3]
  MRT last: 4.77 h
[4]
  Cmax: 0.369 µg/mL
[5]
  IC50: 1.26 nM
  Ki: 0.91 nM
[6]
  AUC(0-inf): 15.6 µg·h/mL
[7]
  AUC(0-inf): 8.76 µg·h/mL
[8]
  AUC(0-inf): 0.962 µg·h/mL
[9]
  half-life: 26.9 h
[10]
  MRT inf: 3.64 h
[11]
  Cmax: 0.283 µg/mL
[12]
  half-life: 22.6 h
[13]
  half-life: 7.57 h
